Data taken from ChEMBL document CHEMBL1153798, “Substituted tetrahydroquinolines as potent allosteric inhibitors of reverse transcriptase and its key mutants” (Bioorg Med Chem Lett, 2009).

Assays:
[1] = Volume of distribution in Beagle dog at 1 mg/kg, po and 0.5 mg/kg, iv; assay type: ADME, organism-based, Canis lupus familiaris; settings: in vivo, read-out: Vdss
How it was run: (§1)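 Beagle dogs (n = 2) dosed singly, po 1 mg/kg and iv 0.5 mg/kg; iv cassette co-administered with other analogues at 0.125 mg/kg. Interanimal variability below 20%.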

[2] = tested on: Human immunodeficiency virus 1; assay: Antiviral activity against HIV1 carrying reverse transcriptase V106A/G190A/F227L mutant infected human MT4 cells by phenoscreen assay in the presence of 40 percent normal human serum; assay type: functional, organism-based; settings: Human immunodeficiency virus 1, MT4
How it was run: (§2)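 Phenotypic recombinant-virus assay (Phenoscreen, Monogram Bioscience), run with 40% normal human serum present. IC50 is the compound concentration in cell culture that inhibits viral replication by 50%.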

[3] = tested on: Human immunodeficiency virus 1; assay: Ratio of IC50 for HIV1 carrying reverse transcriptase K103N/G190A mutant to IC50 for wild type HIV1 in the presence of 40% normal human serum; assay type: functional
[4] = tested on: Human immunodeficiency virus 1; assay: Ratio of IC50 for HIV1 carrying reverse transcriptase Y188L mutant to IC50 for wild type HIV1 in the presence of 40% normal human serum; assay type: functional
[5] = tested on: Human immunodeficiency virus 1; assay: Antiviral activity against HIV1 carrying reverse transcriptase […]/G190A mutant infected human MT4 cells in the presence of 40 percent normal human serum; assay type: functional; how it was run: as §2
[6] = tested on: Human immunodeficiency virus 1; assay: Ratio of IC50 for HIV1 carrying reverse transcriptase Y181C/G190A mutant to IC50 for wild type HIV1 in the presence of 40% normal human serum; assay type: functional
[7] = Oral bioavailability in Beagle dog at 1 mg/kg; assay type: ADME, organism-based, Canis lupus familiaris; settings: in vivo; how it was run: as §1
[8] = tested on: Human immunodeficiency virus 1; assay: Antiviral activity against HIV1 carrying reverse transcriptase G190A mutant infected human MT4 cells by phenoscreen assay in the presence of 40 percent normal human serum; settings: Human immunodeficiency virus 1, MT4
[9] = Activity of CYP3A4 in rat hepatocytes assessed as oxidation of tetrahydroquinoline ring; assay type: ADME, cell-based, Hepatocyte
[10] = tested on: Human immunodeficiency virus 1; assay: Ratio of IC50 for HIV1 carrying reverse transcriptase K103N/V179E mutant to IC50 for wild type HIV1 in the presence of 40% normal human serum; assay type: functional
[11] = tested on: Human immunodeficiency virus 1; assay: Ratio of IC50 for HIV1 carrying reverse transcriptase K103N/P225H mutant to IC50 for wild type HIV1 in the presence of 40% normal human serum; assay type: functional
[12] = tested on: Human immunodeficiency virus 1; assay: Antiviral activity against HIV1 carrying reverse transcriptase […] mutant infected human MT4 cells by phenoscreen assay in the presence of 40 percent normal human serum; assay type: functional, organism-based; settings: Human immunodeficiency virus 1, MT4; how it was run: as §2
[13] = tested on: Human immunodeficiency virus 1; assay: Antiviral activity against HIV1 infected human MT4 cells by phenoscreen assay in the presence of 40 percent normal human serum; assay type: functional, organism-based; settings: Human immunodeficiency virus 1, MT4
[14] = tested on: Human immunodeficiency virus 1; assay: Ratio of IC50 for HIV1 carrying reverse transcriptase K103N/Y181C mutant to IC50 for wild type HIV1 in the presence of 40% normal human serum; assay type: functional
[15] = tested on: Human immunodeficiency virus 1; assay: Ratio of IC50 for HIV1 carrying reverse transcriptase G190A mutant to IC50 for wild type HIV1 in the presence of 40% normal human serum; assay type: functional
[16] = tested on: Human immunodeficiency virus 1; assay: Ratio of IC50 for HIV1 carrying reverse transcriptase G190S mutant to IC50 for wild type HIV1 in the presence of 40% normal human serum; assay type: functional
[17] = tested on: Human immunodeficiency virus 1; assay: Antiviral activity against HIV1 3B infected human MT4 cells assessed as drug level required for 95% inhibition in the presence of 10% fetal bovine serum; assay type: functional
How it was run: (§3)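 Spread assay: MT-4 human T-lymphoid cells in RPMI 1640 with either 10% FBS or 50% NHS; CIC95 taken as the concentration blocking >95% of virus spread. Wild-type virus H9IIIB or R8 as stated per line. Geometric mean of at least two determinations, individual values within 25% of the mean.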

[18] = tested on: Human immunodeficiency virus 1; assay: Ratio of IC50 for HIV1 carrying reverse transcriptase V106A/G190A/F227L mutant to IC50 for wild type HIV1 in the presence of 40% normal human serum; assay type: functional
[19] = tested on: Human immunodeficiency virus 1; assay: Antiviral activity against HIV1 carrying reverse transcriptase K103N/ Y181C/G190A mutant infected human MT4 cells by phenoscreen assay in the presence of 40 percent normal human serum; assay type: functional, organism-based; settings: Human immunodeficiency virus 1, MT4; how it was run: as §2
[20] = Activity of CYP3A4 in rat plasma assessed as oxidation of tetrahydroquinoline ring; assay type: ADME, cell-free
[21] = tested on: Human immunodeficiency virus 1; assay: Antiviral activity against HIV1 carrying reverse transcriptase K103N/V179E mutant infected human MT4 cells by phenoscreen assay in the presence of 40 percent normal human serum; assay type: functional, organism-based; settings: Human immunodeficiency virus 1, MT4; how it was run: as §2
[22] = tested on: Human immunodeficiency virus 1; assay: Antiviral activity against HIV1 carrying reverse transcriptase Y181C/G190A mutant infected human MT4 cells by phenoscreen assay in the presence of 40 percent normal human serum; assay type: functional, organism-based; settings: Human immunodeficiency virus 1, MT4; how it was run: as §2
[23] = tested on: Human immunodeficiency virus 1; assay: Ratio of IC50 for HIV1 carrying reverse transcriptase Y181C mutant to IC50 for wild type HIV1 in the presence of 40% normal human serum; assay type: functional
[24] = tested on: Human immunodeficiency virus 1; assay: Ratio of IC50 for HIV1 carrying reverse transcriptase […] mutant to IC50 for wild type HIV1 in the presence of 40% normal human serum; assay type: functional
[25] = tested on: Human immunodeficiency virus 1; assay: Ratio of IC50 for HIV1 carrying reverse transcriptase K103N mutant to IC50 for wild type HIV1 in the presence of 40% normal human serum; assay type: functional
Rattus norvegicus = assay: Hepatic clearance in Sprague-Dawley rat at 10 mg/kg, po and 2 mg/kg, iv; assay type: ADME, organism-based, Liver; settings: in vivo
[26] = tested on: Human immunodeficiency virus 1; assay: Antiviral activity against HIV1 carrying reverse transcriptase K101E/G190A mutant infected human MT4 cells by phenoscreen assay in the presence of 40 percent normal human serum; settings: Human immunodeficiency virus 1, MT4
[27] = tested on: Human immunodeficiency virus 1; assay: Antiviral activity against HIV1 carrying reverse transcriptase K103N/Y181C mutant infected human MT4 cells by phenoscreen assay in the presence of 40 percent normal human serum; assay type: functional, organism-based; settings: Human immunodeficiency virus 1, MT4; how it was run: as §2
[28] = Half life in Beagle dog at 1 mg/kg, po and 0.5 mg/kg, iv; assay type: ADME, organism-based, Canis lupus familiaris; settings: in vivo; how it was run: as §1
[29] = tested on: Human immunodeficiency virus 1; assay: Antiviral activity against HIV1 carrying reverse transcriptase K103N/P225H mutant infected human MT4 cells by phenoscreen assay in the presence of 40 percent normal human serum; assay type: functional, organism-based; settings: Human immunodeficiency virus 1, MT4; how it was run: as §2
[30] = tested on: Human immunodeficiency virus 1; assay: Antiviral activity against HIV1 3B infected human MT4 cells assessed as drug level required for 95% inhibition in the presence of 50% normal human serum; assay type: functional; how it was run: as §3
[31] = Activity of CYP3A4 in rat liver microsomes assessed as oxidation of tetrahydroquinoline ring; assay type: ADME, Microsome
[32] = tested on: Human immunodeficiency virus 1; assay: Antiviral activity against HIV1 carrying reverse transcriptase Y181C mutant infected human MT4 cells by phenoscreen assay in the presence of 40 percent normal human serum; assay type: functional, organism-based; settings: Human immunodeficiency virus 1, MT4; how it was run: as §2
[33] = tested on: Human immunodeficiency virus 1; assay: Ratio of IC50 for HIV1 carrying reverse transcriptase […]/ Y181C/G190A mutant to IC50 for wild type HIV1 in the presence of 40% normal human serum; assay type: functional
[34] = tested on: Human immunodeficiency virus 1; assay: Antiviral activity against HIV1 carrying reverse transcriptase Y188L mutant infected human MT4 cells by phenoscreen assay in the presence of 40 percent normal human serum; assay type: functional, organism-based; settings: Human immunodeficiency virus 1, MT4; how it was run: as §2
[35] = tested on: Human immunodeficiency virus 1; assay: Antiviral activity against HIV1 carrying reverse transcriptase K103N/G190A mutant infected human MT4 cells by phenoscreen assay in the presence of 40 percent normal human serum; assay type: functional, organism-based; settings: Human immunodeficiency virus 1, MT4; how it was run: as §2
[36] = tested on: Human immunodeficiency virus 1; assay: Antiviral activity against HIV1 R8 infected human MT4 cells assessed as drug level required for 95% inhibition in the presence of 10% fetal bovine serum; assay type: functional; how it was run: as §3
[37] = tested on: Human immunodeficiency virus 1; assay: Antiviral activity against HIV1 R8 infected human MT4 cells assessed as drug level required for 95% inhibition in the presence of 50% normal human serum; assay type: functional; how it was run: as §3
[38] = Half life in Sprague-Dawley rat at 10 mg/kg, po and 2 mg/kg, iv; assay type: ADME, organism-based; settings: in vivo
[39] = Activity of CYP3A4 in rat bile assessed as oxidation of tetrahydroquinoline ring; assay type: ADME
[40] = tested on: Human immunodeficiency virus 1; assay: Ratio of IC50 for HIV1 carrying reverse transcriptase […]/G190A mutant to IC50 for wild type HIV1 in the presence of 40% normal human serum; assay type: functional
[41] = tested on: Human immunodeficiency virus 1; assay: Antiviral activity against HIV1 carrying reverse transcriptase G190S mutant infected human MT4 cells by phenoscreen assay in the presence of 40 percent normal human serum; settings: Human immunodeficiency virus 1, MT4
[42] = tested on: Human immunodeficiency virus 1; assay: Antiviral activity against HIV1 carrying reverse transcriptase K101E/ Y181C/G190A mutant infected human MT4 cells by phenoscreen assay in the presence of 40 percent normal human serum; settings: Human immunodeficiency virus 1, MT4
[43] = tested on: Human immunodeficiency virus 1; assay: Antiviral activity against HIV1 carrying reverse transcriptase K103N mutant infected human MT4 cells by phenoscreen assay in the presence of 40 percent normal human serum; assay type: functional, organism-based; settings: Human immunodeficiency virus 1, MT4; how it was run: as §2

NS(=O)(=O)c1ccc(NC(=O)CSC(=O)N2CCCc3cc(Cl)cc(Cl)c32)c(Cl)c1
Vd [1]: 5 L/kg | IC50 [2]: > 1000 nM | fold change (FC) [3]: 6.8 | fold change (FC) [4]: >833 | fold change (FC) [5]: 94.3 | fold change (FC) [6]: 272.5 | bioavailability [7]: 30% | IC50 [8]: 12.1 nM | Activity [9]: Active | fold change (FC) [10]: 1.8 | fold change (FC) [11]: 2.7 | IC50 [12]: 5.5 nM | IC50 [13]: 1.2 nM | fold change (FC) [14]: 53.5 | fold change (FC) [15]: 10.1 | fold change (FC) [16]: 51.6 | ID95 [17]: 13 nM | fold change (FC) [18]: >833 | IC50 [19]: > 1000 nM | Activity [20]: Active | IC50 [21]: 2.2 nM | IC50 [22]: 327 nM | fold change (FC) [23]: 14 | fold change (FC) [24]: 4.6 | fold change (FC) [25]: 0.8 | CL (Rattus norvegicus): 109 mL/min/kg | IC50 [26]: 113 nM | IC50 [27]: 64.2 nM | half-life [28]: 4.9 h | IC50 [29]: 3.2 nM | ID95 [30]: 40 nM | Activity [31]: Active | IC50 [32]: 16.8 nM | fold change (FC) [33]: >833 | IC50 [34]: > 1000 nM | IC50 [35]: 8.2 nM | Activity [36]: 18 nM | Activity [37]: 33 nM | half-life [38]: 0.4 h | Activity [39]: Active | fold change (FC) [40]: 94.3 | IC50 [41]: 61.9 nM | IC50 [42]: > 1000 nM | IC50 [43]: 0.9 nM
